Test results published in publication PMC8354861 (Bioorganic & Medicinal Chemistry, 2021).
In brackets after ≈: the same amount, converted by molar mass. Where two headings read alike, the source gives them in different places.

How the values were obtained:
SARS-CoV-2 = assay: Antiviral activity against SARS-CoV-2 in Vero E6 cells; type: cell-based
[1] = Stability in simulated intestinal fluid; type: in vitro ADME; conditions: SIF with pancreatin
In short: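 Simulated intestinal fluid was made to the USP recipe: KH2PO4, 0.2 M NaOH and 10 g/L pancreatin, adjusted to pH 6.8. Test compound stock (2 μM in DMF) was diluted into the fluid and incubated at 37 °C for up to 24 h, sampled at 0, 1, 2, 3, 4, 6 and 24 h. Reactions were stopped with ice-cold acetonitrile, centrifuged, and supernatants analysed by HPLC.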

[2] = cynomolgus monkeys; cited from earlier work
physchem = conditions: pH 6
[3] = rats; cited from earlier work
[4] = dogs; cited from earlier work
ICR mice = assay: Acute toxicity study in ICR mice; type: in vivo
In short: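 Male ICR mice (28–36 g), 15 animals randomised into five groups of three, fasted 16 h. Each group received one oral gavage dose of test compound at 50, 100, 200, 500 or 1000 mg/kg in 5% DMSO, 5% Solution Hs15 and 90% saline. Mortality was recorded over 7 days; body weight, organ weight and tissue histology were assessed after sacrifice.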

What does the source list for N#C[C@@]1(c2cc(F)c3c(N)ncnn23)O[C@H](CO)[C@@H](O)[C@H]1O [Compound 1c, (2R,3R,4S,5R)-2-(4-amino-5-fluoropyrrolo[2,1-f][1,2,4]triazin-7-yl)-3,4-dihydroxy-5-(hydroxymethyl)tetrahydrofuran-2-carbonitrile]?
anti-SARS-CoV-2 activity (in words) (SARS-CoV-2): able to inhibit the viral replication; anti-SARS-CoV-2 activity (in words) (SARS-CoV-2; listed as 3c): moderate anti-SARS-CoV-2 activity

For N#C[C@@]1(c2cc(Cl)c3c(N)ncnn23)O[C@H](CO)[C@@H](O)[C@H]1O [Compound 1a, (2R,3R,4S,5R)-2-(4-amino-5-chloropyrrolo[2,1-f][1,2,4]triazin-7-yl)-3,4-dihydroxy-5-(hydroxymethyl)tetrahydrofuran-2-carbonitrile], which “anti-SARS-CoV-2 activity (in words)” value (SARS-CoV-2) is on record?
The value was “loss of the anti-SARS-CoV-2 activity”.

For CC(C)C(=O)O[C@H]1[C@@H](O)[C@](C#N)(c2ccc3c(N)ncnn23)O[C@@H]1CO [Compound 5a, (2R,3S,4R,5R)-5-(4-aminopyrrolo[2,1-f][1,2,4]triazin-7-yl)-5-cyano-4-hydroxy-2-(hydroxymethyl)tetrahydrofuran-3-yl isobutyrate], which “stability in SIF (in words)” value [1] is on record?
Its value is “good stability”.

Which “F (oral bioavailability)” value [2] does the source give for N#C[C@@]1(c2ccc3c(N)ncnn23)O[C@H](CO)[C@@H](O)[C@H]1O [GS-441524] here?
Its value is 8.3%.

What about the solubility (physchem) of the same molecule?
The solubility was 105 µg/mL (≈ 360 µM).

What about the “F (oral bioavailability)” value [3] of the same molecule?
Its value is 33%.

What about the “F (oral bioavailability)” value [4] of the same molecule?
The value was 85%.

Which Inhibition rate (SARS-CoV-2; at 5 µM) does the source give for “(3R,4S,5R)-2-(4-aminopyrrolo[2,1-f][1,2,4]triazin-7-yl)-2-cyclopropyl-5-(hydroxymethyl)tetrahydrofuran-3,4-diol [Compound 2d]” here?
Its Inhibition rate is less than 10%.

With N#Cc1cc([C@]2(C#N)O[C@H](CO)[C@@H](O)[C@H]2O)n2ncnc(N)c12 [Compound 1d, 4-amino-7-((2R,3R,4S,5R)-2-cyano-3,4-dihydroxy-5-(hydroxymethyl)tetrahydrofuran-2-yl)pyrrolo[2,1-f][1,2,4]triazine-5-carbonitrile] as the molecule, how does the “anti-SARS-CoV-2 activity (in words)” value (SARS-CoV-2) read?
The value was “loss of the anti-SARS-CoV-2 activity”.

Which “anti-SARS-CoV-2 activity (in words)” value (SARS-CoV-2) does the source give for OC[C@H]1O[C@@H](c2ccc3c(NO)ncnn23)[C@H](O)[C@@H]1O [Compound 3b, (2S,3R,4S,5R)-2-(4-(hydroxyamino)pyrrolo[2,1-f][1,2,4]triazin-7-yl)-5-(hydroxymethyl)tetrahydrofuran-3,4-diol] here?
Its value is “did not show any antiviral activity”.

Which “well tolerated oral dosage” value (ICR mice; single oral dose) does the source give for CC(C)C(=O)OC[C@H]1O[C@@](C#N)(c2ccc3c(N)ncnn23)[C@H](O)[C@@H]1O [Compound 5c, ((2R,3S,4R,5R)-5-(4-aminopyrrolo[2,1-f][1,2,4]triazin-7-yl)-5-cyano-3,4-dihydroxytetrahydrofuran-2-yl)methyl isobutyrate] here?
Its value is “up to 1000 mg/kg”.

What about the mortality (ICR mice; single oral gavage 50-1000 mg/kg, 7-day observation period) of the same molecule?
The mortality was “No mortality”.

And the “changes in body weight, organ weight, or tissue histology” value (ICR mice; single oral gavage 50-1000 mg/kg, after sacrifice)?
The value was “No significant changes”.

For CCC(CC)COC(=O)[C@H](C)N[P@](=O)(OC[C@H]1O[C@@](C#N)(c2cc(F)c3c(N)ncnn23)[C@H](O)[C@@H]1O)Oc1ccccc1 [Compound 7, 2-ethylbutyl ((S)-(((2R,3S,4R,5R)-5-(4-amino-5-fluoropyrrolo[2,1-f][1,2,4]triazin-7-yl)-5-cyano-3,4-dihydroxytetrahydrofuran-2-yl)methoxy)(phenoxy)phosphoryl)-L-alaninate], which “anti-SARS-CoV-2 activity (in words)” value (SARS-CoV-2) is on record?
The value was “reduced activity”.
